Reference: ChEMBL document CHEMBL1131459, “2-Substituted (2SR)-2-amino-2-((1SR,2SR)-2-carboxycycloprop-1-yl)glycines as potent and selective antagonists of group II metabotropic glutamate receptors. 1. Effects of alkyl, arylalkyl, and diarylalkyl substitution” (J Med Chem, 1998)
pIC50: −log10 of the molar value.

Key:
[1] = Inhibitory activity for Group II Metabotropic glutamate receptor in rat forebrain membranes by using [3H]glutamate radioligand; assay type: cell membranes, Membrane
Summary of the method: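 Displacement of [³H]glutamic acid binding in rat forebrain membranes, an assay described as selective for group II mGluRs. Each compound was tested as a mixture of four isomers (two racemic diastereomers). Some values are the average of two determinations and some of three.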

[2] = target: T1, Metabotropic glutamate receptor 3 (Homo sapiens, UniProt Q14832); experiment: Ability to block 1S,3R-ACPD-induced inhibition of forskolin stimulated cyclic-AMP in non-neuronal cell line expressing human Metabotropic glutamate receptor 3; assay type: functional
[3] = target: T2, Metabotropic glutamate receptor 2 (Homo sapiens, UniProt Q14416); experiment: Ability to block 1S,3R-ACPD-induced inhibition of forskolin stimulated cyclic-AMP in non-neuronal cell line expressing human Metabotropic glutamate receptor 2; assay type: functional
[4] = target: T2, Metabotropic glutamate receptor 2; experiment: Compound was tested its ability to block 1S,3R-ACPD-induced inhibition of forskolin stimulated cyclic-AMP in non-neuronal cell line expressing human Metabotropic glutamate receptor 2; Agonist; assay type: functional
[5] = target: T1, Metabotropic glutamate receptor 3; experiment: Compound was tested its ability to block 1S,3R-ACPD-induced inhibition of forskolin stimulated cyclic-AMP in non-neuronal cell line expressing human Metabotropic glutamate receptor 3; Agonist; assay type: functional

T2 sequence (Q14416 whole entry): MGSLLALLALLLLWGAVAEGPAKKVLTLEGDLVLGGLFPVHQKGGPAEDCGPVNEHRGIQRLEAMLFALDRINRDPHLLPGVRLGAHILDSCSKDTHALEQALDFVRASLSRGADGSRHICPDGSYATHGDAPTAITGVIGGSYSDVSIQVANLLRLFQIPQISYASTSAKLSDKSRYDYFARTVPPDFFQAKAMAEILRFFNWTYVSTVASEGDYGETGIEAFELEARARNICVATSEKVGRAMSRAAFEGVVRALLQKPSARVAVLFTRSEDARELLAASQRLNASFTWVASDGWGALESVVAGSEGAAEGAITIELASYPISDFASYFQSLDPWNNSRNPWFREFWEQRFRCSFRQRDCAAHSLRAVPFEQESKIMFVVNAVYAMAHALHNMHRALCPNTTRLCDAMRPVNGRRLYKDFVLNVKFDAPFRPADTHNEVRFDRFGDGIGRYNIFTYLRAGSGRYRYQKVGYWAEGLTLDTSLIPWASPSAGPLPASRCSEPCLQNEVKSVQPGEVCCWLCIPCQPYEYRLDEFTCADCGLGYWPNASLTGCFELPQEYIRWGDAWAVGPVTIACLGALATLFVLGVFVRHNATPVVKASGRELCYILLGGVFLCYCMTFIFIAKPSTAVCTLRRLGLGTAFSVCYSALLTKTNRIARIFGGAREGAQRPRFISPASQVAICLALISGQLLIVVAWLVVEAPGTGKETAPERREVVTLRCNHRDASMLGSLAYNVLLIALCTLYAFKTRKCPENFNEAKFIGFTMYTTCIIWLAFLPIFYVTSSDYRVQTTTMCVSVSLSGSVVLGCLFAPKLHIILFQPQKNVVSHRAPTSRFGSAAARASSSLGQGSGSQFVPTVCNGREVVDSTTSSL
T1 sequence (Q14832 whole entry): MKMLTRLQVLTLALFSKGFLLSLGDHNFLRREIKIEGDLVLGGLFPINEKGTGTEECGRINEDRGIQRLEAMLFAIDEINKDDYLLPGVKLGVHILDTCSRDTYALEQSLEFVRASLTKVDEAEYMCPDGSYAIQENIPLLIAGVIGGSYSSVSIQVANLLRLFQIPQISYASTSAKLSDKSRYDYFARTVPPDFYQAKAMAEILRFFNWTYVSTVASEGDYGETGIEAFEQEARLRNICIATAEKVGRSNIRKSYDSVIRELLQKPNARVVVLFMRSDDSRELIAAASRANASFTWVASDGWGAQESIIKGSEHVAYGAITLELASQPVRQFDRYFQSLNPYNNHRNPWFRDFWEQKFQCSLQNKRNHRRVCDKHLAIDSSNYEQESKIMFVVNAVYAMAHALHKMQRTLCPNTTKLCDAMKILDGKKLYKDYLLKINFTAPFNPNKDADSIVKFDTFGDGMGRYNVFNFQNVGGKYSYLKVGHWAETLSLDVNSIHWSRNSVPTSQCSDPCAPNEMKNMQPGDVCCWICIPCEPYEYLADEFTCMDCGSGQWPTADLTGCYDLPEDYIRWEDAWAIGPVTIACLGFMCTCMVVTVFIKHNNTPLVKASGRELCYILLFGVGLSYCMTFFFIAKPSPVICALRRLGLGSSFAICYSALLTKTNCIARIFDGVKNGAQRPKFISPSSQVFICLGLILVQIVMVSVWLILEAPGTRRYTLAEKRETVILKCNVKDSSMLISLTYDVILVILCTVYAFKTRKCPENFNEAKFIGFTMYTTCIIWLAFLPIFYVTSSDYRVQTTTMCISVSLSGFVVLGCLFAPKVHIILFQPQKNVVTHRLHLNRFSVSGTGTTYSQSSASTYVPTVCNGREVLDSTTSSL

SMILES	pIC50 [1]	pIC50 [2]	pIC50 [3]	IC50 [4]	IC50 [5]
N[C@@](CC(Cc1ccccc1)Cc1ccccc1)(C(=O)O)C1C[C@@H]1C(=O)O (some centres not stated)	< 5.00	–	–	–	–
N[C@@](CCC(c1ccccc1)c1ccccc1)(C(=O)O)C1C[C@@H]1C(=O)O (some centres not stated)	5.15	< 5.00	< 5.00	–	–
N[C@@](CCC1CCNCC1)(C(=O)O)C1C[C@@H]1C(=O)O (some centres not stated)	< 5.00	–	–	–	–
NC(CCc1cccc2ccccc12)(C(=O)O)[C@H]1C[C@@H]1C(=O)O (some centres not stated)	–	6.33	6.62	–	–
N[C@@](CCCC(c1ccccc1)c1ccccc1)(C(=O)O)C1C[C@@H]1C(=O)O (some centres not stated)	5.15	–	–	–	–
C[C@](N)(C(=O)O)C1C[C@@H]1C(=O)O (some centres not stated)	5.21	–	–	–	–
N[C@](C(=O)O)(C1Cc2ccccc2C1)C1C[C@@H]1C(=O)O (some centres not stated)	< 5.00	–	–	–	–
NC(CCCCc1ccccc1)(C(=O)O)[C@H]1C[C@@H]1C(=O)O (some centres not stated)	5.64	5.55	6.35	–	–
N[C@@](CC1CCC1)(C(=O)O)C1C[C@@H]1C(=O)O (some centres not stated)	4.53	< 5.00	< 5.00	–	–
CCC(N)(C(=O)O)[C@H]1C[C@@H]1C(=O)O (some centres not stated)	5.66	5.60	5.19	–	–
CC(C)[C@](N)(C(=O)O)C1C[C@@H]1C(=O)O (some centres not stated)	< 5.00	–	–	–	–
N[C@@](Cc1ccccc1)(C(=O)O)C1C[C@@H]1C(=O)O (some centres not stated)	< 5.00	< 5.00	< 5.00	–	–
N[C@@](COc1ccccc1)(C(=O)O)C1C[C@@H]1C(=O)O (some centres not stated)	4.95	–	–	–	–
CCC[C@](N)(C(=O)O)C1C[C@@H]1C(=O)O (some centres not stated)	5.68	–	–	–	–
N[C@@](CCc1ccc2ccccc2c1)(C(=O)O)C1C[C@@H]1C(=O)O (some centres not stated)	5.55	–	–	–	–
CCCCC[C@](N)(C(=O)O)C1C[C@@H]1C(=O)O (some centres not stated)	5.74	–	–	–	–

Further molecules by rising pIC50 [1], results first:

pIC50 [1]	pIC50 [2]	pIC50 [3]	IC50 [4]	IC50 [5]	SMILES
5.77	–	–	–	–	CCCCCCCC[C@](N)(C(=O)O)C1C[C@@H]1C(=O)O (some centres not stated)
5.85	–	–	–	–	CCCC[C@](N)(C(=O)O)C1C[C@@H]1C(=O)O (some centres not stated)
5.85	–	–	–	–	N[C@@](CC1CCCC1)(C(=O)O)C1C[C@@H]1C(=O)O (some centres not stated)
5.96	–	–	–	–	CC(C)CC[C@](N)(C(=O)O)C1C[C@@H]1C(=O)O (some centres not stated)
6.07	–	–	–	–	CC(C)CCC[C@](N)(C(=O)O)C1C[C@@H]1C(=O)O (some centres not stated)
6.15	5.74	5.80	–	–	CC(C)C[C@](N)(C(=O)O)C1C[C@@H]1C(=O)O (some centres not stated)
6.20	6.26	6.00	–	–	NC(CCCc1ccccc1)(C(=O)O)[C@H]1C[C@@H]1C(=O)O (some centres not stated)
6.20	–	–	–	–	N[C@@](CC1CCOc2ccccc21)(C(=O)O)C1C[C@@H]1C(=O)O (some centres not stated)
6.24	–	–	–	–	N[C@@](CCc1cccs1)(C(=O)O)C1C[C@@H]1C(=O)O (some centres not stated)
6.26	–	–	–	–	N[C@@](CCC1C2CC3CC(C2)CC1C3)(C(=O)O)C1C[C@@H]1C(=O)O (some centres not stated)
6.33	–	–	Agonist	Agonist	N[C@@H](C(=O)O)C1C[C@@H]1C(=O)O (some centres not stated)
6.42	–	–	–	–	N[C@@](CCC1CCCCC1)(C(=O)O)C1C[C@@H]1C(=O)O (some centres not stated)
6.49	6.19	6.07	–	–	NC(CCc1ccccc1)(C(=O)O)[C@H]1C[C@@H]1C(=O)O (some centres not stated)
6.55	5.92	5.85	–	–	Cn1cc(CCC(N)(C(=O)O)[C@H]2C[C@@H]2C(=O)O)c2ccccc21 (some centres not stated)
6.62	6.55	5.36	–	–	N[C@@](CC(c1ccccc1)c1ccccc1)(C(=O)O)[C@H]1C[C@@H]1C(=O)O
6.64	5.85	5.96	–	–	NC(CC1CCCCC1)(C(=O)O)[C@H]1C[C@@H]1C(=O)O (some centres not stated)
6.64	–	–	–	–	N[C@@](CC1CCCc2ccccc21)(C(=O)O)C1C[C@@H]1C(=O)O (some centres not stated)
6.68	6.24	6.00	–	–	NC(CCc1ccsc1)(C(=O)O)[C@H]1C[C@@H]1C(=O)O (some centres not stated)
6.70	–	–	–	–	CC(C[C@](N)(C(=O)O)C1C[C@@H]1C(=O)O)c1ccccc1 (some centres not stated)
6.70	6.12	6.62	–	–	NC(CCC12CC3CC(CC(C3)C1)C2)(C(=O)O)[C@H]1C[C@@H]1C(=O)O (some centres not stated)
7.72	–	–	–	–	N[C@@](CC1c2ccccc2Sc2ccccc21)(C(=O)O)C1C[C@@H]1C(=O)O (some centres not stated)
8.00	–	–	–	–	N[C@@](CC1c2ccccc2Oc2ccccc21)(C(=O)O)[C@H]1C[C@@H]1C(=O)O
